Test results reported in ChEMBL document CHEMBL5113474, “Triazole-substituted phenylboronic acids as tunable lead inhibitors of KPC-2 antibiotic resistance” (Eur J Med Chem, 2022).
≈ marks a conversion by molar mass, not a printed value. One block for each molecule: values may come before it. Calls of active or inactive are those of the source. No cut-off for these calls is given here.

Columns and labels:
[1] = Inhibition of beta-lactamase CTX-M (unknown origin); set-up: species or system Bacteria
[2] = tested on: Escherichia coli; type: functional, BL21 (DE3); conditions: time 16-18 hrs
[3] = Inhibition of bacterial beta-lactamase KPC-2 expressed in Escherichia coli BL21 (DE3) using nitrocefin as substrate assessed as inhibition constant by Cheng-Prusoff equation analysis; set-up: species or system Bacteria
[4] = Solubility of the compound at 0.1 mM in 0.1 M phosphate buffer; type: physicochemical; conditions: 100 µM
[5] = tested on: Bacteria; experiment: Inhibition of bacterial beta-lactamase KPC-2 expressed in Escherichia coli BL21 (DE3) using nitrocefin as substrate at 1 uM by spectrophotometric analysis relative to control
Summary of the method: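 Purified recombinant KPC-2 tested against the chromogenic β-lactam nitrocefin at 1 µM inhibitor. Hydrolysis was followed as the rise in absorbance at 482 nm (ε482 = 17,400 M-1 cm-1). Activity is expressed as percent inhibition relative to an uninhibited control.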

[6] = tested on: Escherichia coli; experiment: Antibacterial activity against Escherichia coli NCTC10418; type: functional
[7] = tested on: Escherichia coli; experiment: microbe, parasite or virus in culture; type: functional; conditions: BL21 (DE3), dose 50 µg/ml, time 16-20 hrs
[8] = tested on: Escherichia coli; experiment: microbe, parasite or virus in culture; type: functional; conditions: BL21 (DE3), dose 50 µg/ml, time 16-20 hrs; remark: listed apart in the source
[9] = tested on: Escherichia coli; experiment: microbe, parasite or virus in culture; type: functional; conditions: BL21 (DE3), dose 5 µg/ml, time 16-20 hrs
[10] = tested on: Escherichia coli; experiment: microbe, parasite or virus in culture; type: functional; conditions: BL21 (DE3), dose 5 µg/ml, time 16-20 hrs; remark: listed apart in the source
[11] = tested on: Escherichia coli; experiment: Potentiation of cefotaxime induced antibacterial activity against Escherichia coli expressing CMY-4/TEM-1 assessed as cefotaxime MIC at 5 ug/ml incubated for 16 to 20 hrs by microdilution method; type: functional; conditions: dose 5 µg/ml, time 16-20 hrs
Summary of the method: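 Cefotaxime MIC re-measured with the boronic acid inhibitor held at a fixed 5 μg/mL, lowered from an earlier 50 μg/ml fixed-dose combination; MICs interpreted against CLSI susceptibility categories.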

[12] = Cytotoxicity against HEK293 cells assessed as cell viability at 5 to 50 ug/ml incubated for 24 hrs by MTT assay relative to control; conditions: human, at 5 to 50 µg/mL
[13] = Cytotoxicity against HEK293 cells assessed as cell viability at 5 to 50 ug/ml incubated for 24 hrs in presence of cefotaxime by MTT assay relative to control; conditions: human, at 5 to 50 µg/mL
[14] = physchem; conditions: 0.1 M phosphate buffer, pH 4.3
[15] = Inhibition of class C […]beta-lactamase AmpC (unknown origin); set-up: species or system Bacteria
[16] = Inhibition of beta-lactamase TEM-1 (unknown origin); set-up: species or system Bacteria
[17] = Inhibition of Metallo-beta-lactamase VIM-1 (unknown origin); set-up: species or system Bacteria
[18] = Inhibition of beta-lactamase OXA (unknown origin); set-up: species or system Bacteria
[19] = tested on: Klebsiella pneumoniae; experiment: Antibacterial activity against Klebsiella pneumoniae harboring OXA-48 assessed as bacterial growth inhibition incubated for 16 to 20 hrs by microdilution method; type: functional; conditions: time 16-20 hrs
[20] = physchem; conditions: 0.1 M phosphate buffer
[21] = Inhibition of beta-lactamase KPC-2 (unknown origin); set-up: species or system Bacteria
[22] = Inhibition of beta-lactamase SHV-12 (unknown origin); set-up: species or system Bacteria
[23] = Inhibition of beta-lactamase PDC-3 (unknown origin); set-up: species or system Bacteria
[24] = Inhibition of beta-lactamase P99 (unknown origin); set-up: species or system Bacteria
[25] = tested on: Escherichia coli; experiment: Antibacterial activity against Escherichia coli expressing CMY-4/TEM-1 assessed as bacterial growth inhibition at 0.06 to 64 ug/ml incubated for 16 to 20 hrs by microdilution method; type: functional, organism-based; conditions: dose 0.06-64 µg/ml, time lower […], time upper 20.0 hrs
[26] = tested on: Proteus mirabilis; experiment: Antibacterial activity against Proteus mirabilis producing CTX-M-14/CMY-2 assessed as bacterial growth inhibition incubated for 16 to 20 hrs by microdilution method; type: functional; conditions: time 16-20 hrs

SMILES: OB(O)c1cc(-n2cc(-c3ccsc3)nn2)cc(F)c1F
- inhibition zone (IZ) [2]: 19.8 mm
- Ki [3]: 5900 nM
- solubility [4]: Insoluble

SMILES: OB(O)c1cc(-n2cc(-c3ccsc3)nn2)c(F)cc1F
- inhibition zone (IZ) [2]: 28.8 mm
- inhibition [5]: 21%
- Ki [3]: 1840 nM
- MIC [6]: > 64 µg/mL
- MIC [7]: ≤ 0.06 µg/mL
- MIC [8]: ≤ 0.06 µg/mL
- MIC [9]: ≤ 0.06 µg/mL
- MIC [10]: 4 µg/mL (≈ 13 µM)
- MIC [11]: 0.12 µg/mL
- viability at 24 h [12]: > 80%
- viability at 24 h [13]: > 80%
- pKa at 100 µM [14]: 6.27

SMILES: NCc1ccc(C(=O)NC2Cc3cccc(C(=O)O)c3OB2O)cc1 (stereo not drawn)
- IC50 [15]: 270 nM
- IC50 [16]: 8.1 nM
- IC50 [17]: 61 nM
- IC50 [18]: 2000 nM

SMILES: O=C(O)c1cccc2c1OB(O)C(NC(=O)C1CCCCC1)C2 (stereo not drawn)
- IC50 [15]: 68 nM
- IC50 [16]: 2.6 nM
- IC50 [17]: 1000 nM
- IC50 [18]: 220 nM

SMILES: CO/N=C(\C(=O)N[C@@H]1C(=O)N2C(C(=O)O)=C(COC(C)=O)CS[C@H]12)c1csc(N)n1 [CEFOTAXIME]
- MIC [19]: 2 µg/mL (≈ 4.39 µM)

SMILES: O=[N+]([O-])c1ccc(F)c(B(O)O)c1
- inhibition zone (IZ) [2]: 30.5 mm
- pKa at 100 µM [14]: 6.03
- pKa [20]: 6

SMILES: C[C@@H](O)[C@H]1C(=O)N2C(C(=O)O)=C(S[C@@H]3CN[C@H](C(=O)N(C)C)C3)[C@H](C)[C@H]12 [MEROPENEM]
- Activity [25]: Active
- MIC [26]: 0.25 µg/mL (≈ 0.652 µM)
- MIC [19]: 0.5 µg/mL (≈ 1.3 µM)

The next lines start with the values.

- Ki [1]: 4 nM
SMILES: CC(C)(O/N=C(/C(=O)NCB(O)O)c1cnc(N)s1)C(=O)O

- Ki [15]: 1 nM
- IC50 [21]: 60 nM
- IC50 [22]: 40 nM
SMILES: O=C(Cc1cccs1)N[C@H](B(O)O)c1cccc(C(=O)O)c1

- IC50 [21]: 40 nM
- IC50 [22]: 140 nM
- Ki [23]: 8 nM
- Ki [24]: 14 nM
SMILES: O=C(Cc1cccs1)N[C@@H](Cn1cc(-c2cccc(C(=O)O)c2)nn1)B(O)O
